Source: ChEMBL document CHEMBL3758086, “Inhibitory effect of phenothiazine- and phenoxazine-derived chloroacetamides on Leishmania major growth and Trypanosoma brucei trypanothione reductase” (Eur J Med Chem, 2016)
Active and inactive are the calls of the source. No cut-off for these calls is given here.

Experiments:
[1] = system: Leishmania major; assay: Antileishmanial activity against promastigote stage of Leishmania major assessed as inhibition of parasite proliferation after 48 hrs by Alamar Blue assay; type: functional, organism-based
[2] = system: K562; assay: Cytotoxicity against human K562 cells assessed as cell growth inhibition after 48 hrs by Neubauer counting chamber analysis; type: cell-based; details: K562, 48 h
[3] = molecular target: Trypanothione reductase (Trypanosoma brucei brucei) (UniProt P39051); assay: Reversible inhibition of recombinant Trypanosoma brucei trypanothione reductase
[4] = molecular target: T1, Tryparedoxin peroxidase (Trypanosoma brucei) (UniProt Q9GU47); assay: Time dependent inhibition of Trypanosoma brucei tryparedoxin peroxidase preincubated for 10 mins in presence of NADPH, tryparedoxin, T(SH)2 followed by addition of hydrogen peroxide
T1 sequence (whole entry): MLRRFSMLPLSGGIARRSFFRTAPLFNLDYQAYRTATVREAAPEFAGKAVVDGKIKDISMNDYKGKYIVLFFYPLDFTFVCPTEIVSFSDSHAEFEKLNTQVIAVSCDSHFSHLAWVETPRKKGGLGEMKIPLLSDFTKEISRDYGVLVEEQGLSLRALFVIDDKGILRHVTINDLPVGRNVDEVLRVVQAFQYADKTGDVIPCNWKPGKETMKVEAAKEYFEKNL
Method in brief: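 Peroxidase cascade mixture of NADPH, T. brucei TR, tryparedoxin, peroxidase, T(SH)2 and inhibitor incubated 10 min, then reaction started with H2O2.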

[5] = molecular target: Trypanothione reductase (Trypanosoma brucei brucei) (UniProt P39051); assay: Inhibition of recombinant Trypanosoma brucei trypanothione reductase at 25 uM in presence of NADPH, trypanothione disulphide
Method in brief: (§1)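 T. brucei TR (1 µM) preincubated at 25 °C in 200 µL TR assay buffer with 400 µM NADPH and compound (25, 50 or 100 µM) or DMSO (5%). At 10, 30, 60, 120 and 180 min, a 5 µL aliquot went into a 1 mL standard assay with 100 µM NADPH, started with 100 µM trypanothione disulfide. Absorbance decrease at 340 nm followed at 25 °C.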

[6] = molecular target: Trypanothione reductase (Trypanosoma brucei brucei) (UniProt P39051); details: 50 uM
[7] = molecular target: Trypanothione reductase (Trypanosoma brucei brucei) (UniProt P39051); assay: Inhibition of recombinant Trypanosoma brucei trypanothione reductase at 100 uM in presence of NADPH, trypanothione disulphide; method in brief: as §1

Chain of Trypanothione reductase (Trypanosoma brucei brucei) (P39051 whole entry, looked up): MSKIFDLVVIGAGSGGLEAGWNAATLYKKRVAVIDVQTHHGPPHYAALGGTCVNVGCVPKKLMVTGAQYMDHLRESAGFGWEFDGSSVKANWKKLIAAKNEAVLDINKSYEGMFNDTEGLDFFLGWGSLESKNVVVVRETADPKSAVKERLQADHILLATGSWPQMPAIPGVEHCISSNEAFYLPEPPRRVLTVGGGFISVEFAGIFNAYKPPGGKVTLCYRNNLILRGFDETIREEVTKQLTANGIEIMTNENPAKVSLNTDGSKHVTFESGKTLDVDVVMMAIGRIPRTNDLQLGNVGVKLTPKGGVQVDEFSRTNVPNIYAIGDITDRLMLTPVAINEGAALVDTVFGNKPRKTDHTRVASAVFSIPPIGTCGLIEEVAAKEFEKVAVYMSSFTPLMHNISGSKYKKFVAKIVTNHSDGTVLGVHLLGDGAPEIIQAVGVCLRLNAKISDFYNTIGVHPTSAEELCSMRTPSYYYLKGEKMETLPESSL

Row | SMILES | inhibition [3] | TDI [4] | inhibition [5] | inhibition [6] | inhibition [7] | IC50 [1] | IC50 [2]
1 | ClCCN1c2ccccc2Oc2ccc(Cl)cc21 | inactive |  |  |  |  | > 100 µM | 
2 | O=C(CCl)n1c2ccccc2c2ccccc21 | inactive |  |  |  |  | > 100 µM | 6.44 µM
3 | O=C(CCl)N1c2cc(Cl)ccc2Oc2ccc(Cl)cc21 | inactive |  |  |  |  | 9.5 µM | 2.03 µM
4 | O=C(CCl)N1c2ccccc2C=Cc2ccccc21 | inactive |  |  |  |  | 48.1 µM | 6.2 µM
5 | C[C@@H]1[C@H](O)[C@@H](C)/C=C/C=C/C=C/C=C/C=C/C=C/C=C/[C@H](O[C@@H]2O[C@H](C)[C@@H](O)[C@H](N)[C@@H]2O)C[C@@H]2O[C@](O)(C[C@@H](O)C[C@@H](O)[C@H](O)CC[C@@H](O)C[C@@H](O)CC(=O)O[C@H]1C)C[C@H](O)[C@H]2C(=O)O [AMPHOTERICIN B] |  |  |  |  |  | 0.33 µM | 
6 | NC[C@@H]1O[C@H](O[C@H]2[C@@H](O)[C@H](O[C@@H]3[C@@H](O)[C@H](N)C[C@H](N)[C@H]3O[C@H]3O[C@H](CO)[C@@H](O)[C@H](O)[C@H]3N)O[C@@H]2CO)[C@H](N)[C@@H](O)[C@@H]1O [PAROMOMYCIN] |  |  |  |  |  | > 100 µM | 
7 | Clc1ccc2c(c1)Nc1ccccc1O2 | inactive |  | inactive |  |  | 69.2 µM | 
8 | O=C(CCl)N1c2ccccc2COc2ccc(Cl)cc21 | inactive | inactive |  |  |  | 7.2 µM | 3.3 µM
9 | O=C(CCl)N1c2ccccc2Sc2ccc(Cl)cc21 | inactive |  |  |  |  | 10.4 µM | 3.2 µM
10 | O=C(CCl)N(c1ccccc1)c1cccc(Cl)c1 | inactive |  |  |  |  | 40.3 µM | 
11 | CCCCCCCCCCCCCCCCOP(=O)([O-])OCC[N+](C)(C)C [MILTEFOSINE] |  |  |  |  |  | 36 µM | 
12 | O=C(CCl)Nc1cc(Cl)ccc1Oc1ccccc1 | inactive |  |  |  |  | 42.6 µM | 
13 | N=C(N)c1ccc(OCCCCCOc2ccc(C(=N)N)cc2)cc1 |  |  |  |  |  | 84 µM | 

Second part, led by results:

Row | inhibition [3] | TDI [4] | inhibition [5] | inhibition [6] | inhibition [7] | SMILES | IC50 [1] | IC50 [2]
14 | inactive |  |  |  |  | CC(Cl)C(=O)N1c2ccccc2Oc2ccccc21 (centres undefined) | > 100 µM | > 30 µM
15 | inactive |  |  |  |  | O=C(CCCCl)N1c2ccccc2Oc2ccc(Cl)cc21 | > 100 µM | > 90 µM
16 | inactive |  |  |  |  | O=C(C(Cl)CCl)N1c2ccccc2Oc2ccccc21 (centres undefined) | 9.6 µM | 
17 | inactive | inactive |  |  |  | O=C(CCl)N1c2ccccc2Sc2ccccc21 | 9.3 µM | 5 µM
18 | inactive |  |  |  |  | O=C(CCCl)N1c2ccccc2Oc2ccc(Cl)cc21 | 15.7 µM | 10.2 µM
19 | inactive |  |  | inactive |  | O=C(CCl)N1c2ccccc2Oc2ccc(Cl)cc21 | 7.6 µM | 3 µM
20 | inactive |  |  |  |  | O=C(C(Cl)Cl)N1c2ccccc2Oc2ccccc21 | 82 µM | > 30 µM
21 | inactive |  |  |  |  | N#CCC(=O)N1c2ccccc2Oc2ccccc21 | > 100 µM | 23 µM
22 | inactive |  |  |  | inactive | CC(=O)N1c2ccccc2Oc2ccc(Cl)cc21 | > 100 µM | > 30 µM
23 | inactive |  |  |  |  | O=C(CCl)N1c2ccccc2Oc2ccc(C(F)(F)F)cc21 | 9.6 µM | 
24 | inactive |  |  |  |  | O=C(CCCl)N1c2ccccc2Oc2ccccc21 | 39.1 µM | 15.2 µM
25 | inactive |  |  |  |  | O=C(CCl)N1c2ccccc2CCc2ccccc21 | 43.3 µM | 4.8 µM
26 | inactive |  |  |  |  | O=C(CBr)N1c2ccccc2Oc2ccc(Cl)cc21 | > 100 µM | 6.15 µM
